# MEKK2 WT-MEK5: raises or lowers MEK5 binding to wildtype human MEKK2 PB1 domain; Q9Y2U5; bead flow cytometry, Alexa488-MEK5 binding to MEKK2 WT; actives lie on both sides; binding response (% of control), % at 10 µM; hit rate 1.1% among 290,000; in the data active = binding response below about 67% or above about 130%
# ABCB1 inh: human ABCB1 inhibition, ABCG2 as counter-screen | P08183 | CCRF-Adr cells, JC-1 efflux, flow cytometry | inhibition, % at 6.6 µM | hit rate 0.067% among 190,000 | AID 1326; in the data active = inhibition above about 40%;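 also: higher value means more JC-1 retained so stronger ABCB1 efflux block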
# ABCG2 block: inhibitors of human ABCG2 transporter, ABCB1 counter-screen; Q9UNQ0; IgMXP3 cells, JC-1 efflux, flow cytometry; inhibition, % at 6.6 µM; hit rate 0.1% among 190,000; AID 1325;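 active = inhibition above 80%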
# Target sequence (Q9UNQ0 whole entry, looked up): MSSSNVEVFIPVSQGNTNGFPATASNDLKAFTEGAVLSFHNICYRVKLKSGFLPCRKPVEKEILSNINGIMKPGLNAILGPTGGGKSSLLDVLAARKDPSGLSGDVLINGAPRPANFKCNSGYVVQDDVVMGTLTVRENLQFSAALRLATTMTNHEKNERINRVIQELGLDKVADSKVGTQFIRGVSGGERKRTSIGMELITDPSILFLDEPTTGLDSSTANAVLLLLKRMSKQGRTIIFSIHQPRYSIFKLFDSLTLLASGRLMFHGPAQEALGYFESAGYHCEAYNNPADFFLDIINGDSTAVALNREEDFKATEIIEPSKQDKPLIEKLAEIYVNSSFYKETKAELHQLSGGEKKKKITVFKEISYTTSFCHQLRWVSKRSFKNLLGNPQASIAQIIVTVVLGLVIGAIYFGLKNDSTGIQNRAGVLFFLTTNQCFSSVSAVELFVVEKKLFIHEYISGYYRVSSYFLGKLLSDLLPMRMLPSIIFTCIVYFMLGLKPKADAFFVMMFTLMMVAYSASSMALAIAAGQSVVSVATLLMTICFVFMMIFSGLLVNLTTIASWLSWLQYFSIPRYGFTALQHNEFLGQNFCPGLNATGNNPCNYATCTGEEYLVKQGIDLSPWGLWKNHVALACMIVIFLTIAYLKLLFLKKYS
#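 Test system: ABCG2 IgMXP3 and barcoded ABCB1 CCRF-Adr cell mix; Schedule: cells with compound and JC-1, 10 min at 25 °C, rotating, no wash; Technique: flow cytometry of retained JC-1 fluorescence; Measure: % inhibition of efflux relative to nicardipine and DMSO; Controls: nicardipine high and DMSO low controls.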
# WT yeast gro inh: growth inhibition of WT yeast, mitochondrial fusion screen; mitochondrial fusion phenotypic screen, WT strain; inhibition, % at 10 µM; hit rate 2.1% among 190,000; AID 1362; in the data active = inhibition above about 58%; tested in S. cerevisiae
# MEKK2mut PB1 HTS: signal of MEK5 binding to mutant human MEKK2 PB1 domain; bead flow cytometry, Alexa488-MEK5 binding to MEKK2 mutant; percent response, % at 10 µM; hit rate 0.35% among 290,000; AID 1530; in the data active = percent response above about 24%, passing the limit was not always enough
# MEKK3 PB1 HTS: raises or lowers MEK5 binding to the human MEKK3 PB1 domain; bead-based flow cytometry, Alexa488-MEK5 binding to MEKK3; actives lie on both sides; 0 = blocked by unlabeled MEK5, 100 = vehicle; binding response (% of control), % at 10 µM; AID 1529; hit rate 1.4% among 290,000;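 active = binding response more than 3 SD above or below the average of its plate-row segment, actives on both sides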;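 also: Alexa488 bead fluorescence after subtracting the streptavidin-only scavenger bead signal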
# MEKK2wt confirm: raises or lowers MEK5 binding to wildtype human MEKK2, retest; hit rate 2.4% among 5,900; AID 1892; shares compounds with MEKK3 PB1 HTS; bead flow cytometry, Alexa488-MEK5 binding to MEKK2 WT; actives lie on both sides; binding response (% of control), % at 10 µM; in the data active = binding response below about 16% or above about 210%; inactive = in between
# MEKK2mut confirm: signal of MEK5 binding to mutant human MEKK2, retest; shares compounds with MEKK3 PB1 HTS; hit rate 2% among 5,900; percent response, % at 10 µM; bead flow cytometry, Alexa488-MEK5 binding to MEKK2 mutant; in the data active = percent response mostly above about 71%, no sharp cut-off; inactive = mostly below about 38%;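 also: higher means compound restores mutant binding toward wildtype level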
# MEKK3 confirm: MEKK3-MEK5 PB1 inhibition, single concentration confirmation; bead flow cytometry, Alexa488-MEK5 binding to MEKK3; stronger effect = lower value; shares compounds with MEKK3 PB1 HTS; AID 1894; binding response (% of control), % at 10 µM; hit rate 1.8% among 5,900;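 active = binding response below 72% of control, or above a set upper limit, though filed actives all read lower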
# Hits are given with their value; n = inactive; x = no result shown; [ ] = dose if it differs, or a comment. Sampled rows, rich in hits. Any-hit rate of the full collection: about 3.5%.
SMILES,MEKK2 WT-MEK5,ABCB1 inh,ABCG2 block,WT yeast gro inh,MEKK2mut PB1 HTS,MEKK3 PB1 HTS,MEKK2wt confirm,MEKK2mut confirm,MEKK3 confirm
Cc1ccccc1C1c2[nH]c3ccccc3c2C[C@H]2C(=O)N(c3ccccc3C(=O)NCCCN3CCOCC3)C(=O)N12 (stereo partly drawn),n,x,x,x,n,n,x,x,x
CN(C)CCCN(C(=O)c1sc2ccccc2c1Cl)c1nc2ccc(F)cc2s1,143,n,n,64,n,n,n,n,n
CCN1CCN(CCCNC(=O)c2cc3c(s2)-c2ccccc2OC3)CC1,n,x,x,x,n,n,x,x,x
Oc1ccc2ccccc2c1CN1CCN(C/C=C/c2ccccc2)CC1,140,x,x,x,25,n,n,n,n
CCCc1nnc(SCC(=O)Nc2cccc(Cl)c2Cl)o1,n,x,x,x,n,n,x,x,x
O=C(Cc1csc(Nc2nc(=S)[nH]c3ccccc23)n1)NCCCN1CCN(c2ccccc2F)CC1,147.0,n,n,n,n,n,n,n,n
COc1ccc(/C=C(/NC(=O)c2ccccc2)C(=O)N/N=C/c2sccc2C)cc1,n,n,n,n,n,133,n,n,n
O=C(OCC(=O)N1N=C(c2ccc(Cl)cc2)CC1c1ccco1)c1ccccc1O (stereo not drawn),n,n,n,n,n,n,x,x,x
Cc1ccsc1/C=N/NC(=O)c1nnn(-c2nonc2N)c1CN(C)c1ccccc1,n,x,x,x,n,n,x,x,x
N=c1c2ccccc2nnn1-c1cccc(C(F)(F)F)c1,n,n,n,n,n,n,x,x,x
C=CCN1c2ccccc2[C@]23C[C@@H](C(=O)OC)N=C2NC(C(=O)OC)=C(C(=O)OC)[C@H]13,150,x,x,x,n,n,n,n,n
CCC(=O)NC(=S)Nc1ccc(OC)cc1OC,n,n,n,n,n,134,n,n,n
CN(Cc1ccc(C#CCCO)cc1)CC1CCCN(CCc2ccc(Cl)cc2)C1 (stereo not drawn),154,x,x,x,n,n,n,n,n
Cn1c(=O)c2c(ncn2CC(=O)N2CCN(C(=O)c3ccco3)CC2)n(C)c1=O,50[inhibitor],n,n,n,n,n,n,n,n
COC(=O)c1ccc(C2c3c(oc4ccc(Cl)cc4c3=O)C(=O)N2CCN2CCOCC2)cc1 (stereo not drawn),n,x,x,x,n,131.0,n,n,n
COCCN1C(=S)N[C@@H](c2cccc(F)c2)C(C(=O)OC)=C1C,147.0,x,x,x,37.0,n,n,n,n
O=C(CSc1n[nH]c(=O)n1Cc1ccco1)c1ccc(F)cc1,n,x,x,x,n,131,n,n,n
COC(=O)c1cc(OC)c(OC)cc1NC(=S)N1CCN(c2ccccc2)CC1,2.0[inhibitor],n,n,n,n,1.0[inhibitor],n,n,n
COc1cccc(N2C(=O)C3ON(c4ccccc4)C(c4cccs4)C3C2=O)c1 (stereo not drawn),n,n,n,n,n,n,x,x,x
O=C1c2cccc3cccc(c23)C(=O)N1Cc1cccnc1,n,x,x,x,n,n,x,x,x
O=C(O)COc1ccccc1/C=N/NC(=O)c1cc2ccccc2cc1O,n,x,x,x,n,n,x,x,x
O=C(CCCCn1c(=O)c2ccccc2n(Cc2ccccc2)c1=O)NC1CCN(Cc2ccccc2)CC1,32.0[inhibitor],n,n,n,n,22.0[inhibitor],n,n,n
O=C(Cc1ccc([N+](=O)[O-])cc1)NCc1ccccc1Cl,n,n,n,n,n,146,n,n,n
O=C(Nc1ccccc1F)C(=O)c1cn(CC(=O)N2CCCCC2)c2ccccc12,n,n,n,n,n,44.0[inhibitor],n,n,n
O=c1cc(C(F)(F)F)oc2c1ccc1ccccc12,n,n,n,n,n,n,x,x,x
SMILES,MEKK2 WT-MEK5,ABCB1 inh,ABCG2 block,WT yeast gro inh,MEKK2mut PB1 HTS,MEKK3 PB1 HTS,MEKK2wt confirm,MEKK2mut confirm,MEKK3 confirm
CCOc1ccccc1C1C(C(=O)OC)=C(N)OC2=C1C(=O)CCC2 (stereo not drawn),n,n,n,n,n,n,x,x,x
O=C(NC1CCCC1)C(c1cccnc1)N(C(=O)c1csnn1)C1CCCC1 (stereo not drawn),n,n,n,n,n,75.0[inhibitor],n,n,n
CC(CC(=O)N1CCN(c2ccccc2)CC1)S(=O)(=O)c1ccc2c(c1)NC(=O)CO2 (stereo not drawn),n,x,x,x,n,n,x,x,x
O=C(CSc1ncnc2ccccc12)c1cccs1,n,n,n,n,n,63[inhibitor],n,n,n
CC1=Nc2ccccc2/C1=C\c1nc(-c2ccc(F)cc2)oc1O,7.0,n,n,n,n,9.0[inhibitor],n,n,n
CC1(C)CC[C@]2(C(=O)O)CC[C@]3(C)C(=CC[C@@H]4[C@@]5(C)CC[C@H](O)C(C)(C)[C@@H]5CC[C@]43C)[C@@H]2C1,150,x,x,x,n,n,n,n,n
O=C(Nc1cccc(-c2cccc(Cl)c2)c1)C1CCN(CC2CCOC2)CC1 (stereo not drawn),151,x,x,x,41,n,n,n,n
Cc1ccc(NC(=O)C(=O)NCCc2c[nH]c3ccccc23)c(C)c1,n,n,n,n,n,n,x,x,x
O=C1CCC([N+](=O)[O-])C(c2ccc(Br)cc2)N1 (stereo not drawn),n,n,n,n,n,133,n,n,n
CCOC(=O)CN1C(=O)N(CC(=O)OCC)C(c2ccccc2)(c2ccccc2)C1=O,n,x,x,x,n,n,x,x,x
COCCN1CCC(CNCc2cn[nH]c2-c2ccc(C)c(C)c2)C1 (stereo not drawn),161,n,n,n,n,n,n,n,n
O=c1[nH]cc(I)cc1I,38[inhibitor],x,x,x,n,37[inhibitor],n,n,n
Cc1ccc(N2CC(C(=O)Nc3nnc(SCC(N)=O)s3)CC2=O)cc1 (stereo not drawn),n,x,x,x,n,n,x,x,x
COc1ccc(N2CCN(c3cc(C)c4cccc(C)c4n3)CC2)cc1,n,n,n,n,n,67[inhibitor],n,n,n
CSc1ccccc1NC(=O)CN(C)Cc1ccc(Br)cc1,n,n,n,n,n,n,x,x,x
CC#CCN1c2ccccc2[C@]23C[C@@H](C(=O)OC)N(C(=O)c4cc(C)oc4C)C2=NC(C(=O)OC)=C(C(=O)OC)[C@H]13,n,x,x,x,n,n,x,x,x
CCN(CC(=O)NC1CCCC1)S(=O)(=O)c1ccc(F)cc1,n,x,x,x,n,n,x,x,x
S=C(NCC1CCCO1)N1CCN(c2cccc(Cl)c2)CC1 (stereo not drawn),n,n,n,n,n,n,x,x,x
Cc1cc(NC(=O)C2CC(=O)N(c3ccccc3Cl)C2)no1 (stereo not drawn),n,x,x,x,n,n,x,x,x
CCN(CC(=O)Nc1cc(Cl)ccc1OC)CC(=O)NC1CCS(=O)(=O)C1 (stereo not drawn),n,x,x,x,n,n,x,x,x
Fc1ccc(/C=C\c2nccc3c2[nH]c2ccccc23)cc1,195.0,n,n,n,n,n,n,n,n
CC1=NN(c2ccccc2)C(=O)C1(C)[N+](=O)[O-] (stereo not drawn),n,n,n,n,n,n,x,x,x

# Source: PubChem (several laboratories)
